This note sets out measurements from ChEMBL document CHEMBL1123083, “Synthesis and antiherpetic activity of (S)-, (R)-, and (+/-)-9-[(2,3-dihydroxy-1-propoxy)methyl]guanine, linear isomers of 2'-nor-2'-deoxyguanosine” (J Med Chem, 1985).

Data set [1] deals with Human alphaherpesvirus 1. As to the kind of experiment: Efficacy was evaluated against Oraficial HSV-1 infection in mice with lesions administered orally at a dose 3.1 mg/kg per day. In kind it is ADME, organism-based. Further details: route oral. The settings on record: mouse, in vivo, po. In outline:
(§1)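 HSV-1 strain S inoculated in the orofacial area of mice as previously described. Half-daily doses given by gavage 8 h apart, starting 3 h after infection, for 7 days. On day 7 after infection, mice with lesions per group and average lesion score were recorded (95% confidence interval). Significance was judged against placebo-treated infected mice (p < 0.05).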

The subject of data set [2] is Human alphaherpesvirus 1. As to the kind of experiment: Efficacy was evaluated against Systemic HSV-1 infection in mice at a daily dose of 50 mg/kg administered orally; Total mice tested 10. Further details: dose 50 mg/kg. The format is organism-based. The settings on record: mouse, in vivo, po. The method in brief:
(§2)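 Mixed-sex ICR/Ha mice (10–20 g) were infected intraperitoneally with 50–100 LD50 of HSV-1 Schooler. Oral dosing of 0.1 mL twice daily for 7 days began immediately after infection. Groups were of about 10 mice. Deaths were recorded daily for 15 days, giving survivors/total and mean survival time with 95% CI. Significance was judged against placebo-treated infected mice using transformed survival times.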

Data set [3] concerns Human alphaherpesvirus 1. As to the kind of experiment: Efficacy was evaluated against Systemic HSV-1 infection in mice at a daily dose of 12.5 mg/kg administered orally; Total mice tested 10. The format is ADME, organism-based. Further details: dose 12.5 mg/kg. To be noted: mouse, in vivo, po. The method in brief:
as §2

In data set [4] the test system is Human alphaherpesvirus 1. In words: Efficacy was evaluated against Systemic HSV-1 infection in mice at a daily dose of 3.1 mg/kg administered orally; Total mice tested 10. In kind it is ADME, organism-based. The arrangement: dose 3.1 mg/kg. To be noted: mouse, in vivo, po. In outline:
as §2

The subject of data set [5] is Human alphaherpesvirus 1. As to the kind of experiment: Efficacy was evaluated against Systemic HSV-1 infection in mice at a daily dose of 50 mg/kg administered orally. The format is ADME, organism-based. Further details: dose 50 mg/kg. The settings on record: mouse, in vivo, po. The method in brief:
as §2

Data set [6] has as its system Human alphaherpesvirus 1. In words: In vitro anti viral activity tested against HSV-1(Schooler) virus on Rabbit kidney cell cultures; 1-3. To be noted: Human alphaherpesvirus 1, kidney; read-out: ED50 (the source's name). The format is functional. In outline:
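Confluent primary rabbit kidney monolayers were preincubated with serial drug dilutions in EMEM with 2% fetal calf serum and neomycin. They were then challenged with about 10 TCID50 of […] and incubated at 37 °C. Cytopathology was scored on day 5.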

Data set [7] deals with Human alphaherpesvirus 1. In words: Efficacy was evaluated against Oraficial HSV-1 infection in mice with lesions administered orally at a dose 12.5 mg/kg per day; Total mice tested 10. The format is organism-based. Further details: route oral. To be noted: mouse, in vivo, po. The method in brief:
as §1

For data set [8], the system named is Human alphaherpesvirus 1. In words: Efficacy was evaluated against Systemic HSV-1 infection in mice at a daily dose of 3.1 mg/kg administered orally. Further details: dose 3.1 mg/kg. The format is ADME, organism-based. The settings on record: mouse, in vivo, po. In outline:
as §2

In data set [9] the test system is Human alphaherpesvirus 1. In words: Efficacy was evaluated against Oraficial HSV-1 infection in mice with lesions administered orally at dose 3.1 mg/kg per day; Total mice tested 10. The format is ADME, organism-based. Further details: route oral. The settings on record: mouse, in vivo, po. In outline:
as §1

For data set [10], the system named is Human alphaherpesvirus 1. In words: Efficacy was evaluated against Oraficial HSV-1 infection in mice with lesions administered orally at a dose 50 mg/kg per day; Total mice tested 10. The format is organism-based. The arrangement: route oral. The settings on record: mouse, in vivo, po. The method in brief:
as §1

The test system of data set [11] is Human alphaherpesvirus 1. In words: Evaluated for DNA polymerase inhibition activity against herpes simplex virus-1 (HSV-1). In kind it is functional. The method in brief: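 Step II mixture supplied the phosphorylated test material. Step I: compound with HSV-1 thymidine kinase, 4 h, 37 °C. Step II: then HSV-1-infected HeLa crude extract plus GMP kinase, overnight, 30 °C. A 20 μL sample went to a 1 h, 37 °C DNA polymerase assay at pH 8 with activated salmon sperm DNA, 0.05 mM each dNTP ([³H]dTTP) and infected HeLa extract. (NH₄)₂SO₄ 0.1 M was present for the viral enzyme and omitted for the cellular polymerases. Read-out: TCA-precipitable radioactivity.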

The next data set has as its system Human alphaherpesvirus 2. As to the kind of experiment: In vitro anti viral activity tested against HSV-2(Curtis) virus on Rabbit kidney cell cultures; 1-3. In kind it is functional. To be noted: Human alphaherpesvirus 2, kidney; read-out: ED50 (the source's name). The method in brief:
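Confluent primary rabbit kidney monolayers were preincubated with serial drug dilutions in EMEM with 2% fetal calf serum and neomycin. They were then challenged with about 10 TCID50 of HSV-1 Schooler or HSV-2 Curtis and incubated at 37 °C. Cytopathology was scored on day 5. ED50 is the concentration preventing cytopathology in half of the infected cultures.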

Data set [12] relates to Human alphaherpesvirus 1. As to the kind of experiment: Efficacy was evaluated against Oraficial HSV-1 infection in mice with lesions administered orally at a dose 50 mg/kg per day. The format is ADME, organism-based. To be noted: mouse, in vivo, po. The arrangement: route oral. The method in brief:
as §1

Another data set concerns Human betaherpesvirus 5. In words: In vitro anti viral activity tested against HCMV(AD169) virus on MRC-5 cell monolayers; 20-25. The format is functional. The settings on record: Human betaherpesvirus 5, MRC5; read-out: ED50 (the source's name). The method in brief:
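MRC-5 monolayers were infected with HCMV AD169 for 1 h at 37 °C. Compound diluted in maintenance medium was then added and incubation continued for 7 days at 37 °C. Monolayers were stained and plaques counted. ED50 is the concentration reducing plaque number by 50%.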

Data set [13] relates to Human alphaherpesvirus 1. In words: Efficacy was evaluated against Systemic HSV-1 infection in mice at a daily dose of 12.5 mg/kg administered orally. The arrangement: dose 12.5 mg/kg. To be noted: mouse, in vivo, po. In kind it is ADME, organism-based. The method in brief: as §2
Data set [14] has as its system Human alphaherpesvirus 1. As to the kind of experiment: Efficacy was evaluated against Oraficial HSV-1 infection in mice with lesions administered orally at a dose 12.5 mg/kg per day. The format is ADME, organism-based. Further details: route oral. The settings on record: mouse, in vivo, po. In outline: as §1
The subject of data set [15] is DNA polymerase (Homo sapiens). In words: Evaluated for DNA polymerase inhibition activity against HeLa cells.

In brackets after ≈: the same amount, converted by molar mass.

Broadly, the Inhibition is the drop in the measured response relative to a control, in per cent. For `Nc1nc2c(ncn2COCCO)c(=O)[nH]1` [ACYCLOVIR], the Average lesion score with Human alphaherpesvirus 1 [1] was 3.75; in the data set on Human alphaherpesvirus 1 [12], 1.45; in the data set on Human alphaherpesvirus 1 [14], 2.95. Further, the Survivors turned out to be 2 in the data set with Human alphaherpesvirus 1 [2], 1 in the data set on Human alphaherpesvirus 1 [3] and 0 with Human alphaherpesvirus 1 [4]. Besides, the Average survival is 8.7 days with Human alphaherpesvirus 1 [5], 6.5 days with Human alphaherpesvirus 1 [8] and 7.6 days in the data set on Human alphaherpesvirus 1 [13]. Also, the EC50 in the data set on Human alphaherpesvirus 1 [6] was determined as 1 µg/mL (≈ 4.44 µM); in the data set on Human alphaherpesvirus 2 it was 1 µg/mL (≈ 4.44 µM); in the data set on Human betaherpesvirus 5, 20 µg/mL (≈ 88.8 µM). Also, the Mice with lesions with Human alphaherpesvirus 1 [7] is 8; in the data set on Human alphaherpesvirus 1 [9], 10; in the data set on Human alphaherpesvirus 1 [10], 6. In addition, the values for the Inhibition (with Human alphaherpesvirus 1 [11]; in [15]) were 85% and 34%, respectively.
